In the M2OR odorant receptor database:
Positions count from the first letter of the chain named.

How the values were obtained:
Conditions in all cases: stereoisomer not certain
[1] = biological target: T1, OR8D1 (Homo sapiens) (UniProt Q8WZ84)
T1 sequence (whole entry): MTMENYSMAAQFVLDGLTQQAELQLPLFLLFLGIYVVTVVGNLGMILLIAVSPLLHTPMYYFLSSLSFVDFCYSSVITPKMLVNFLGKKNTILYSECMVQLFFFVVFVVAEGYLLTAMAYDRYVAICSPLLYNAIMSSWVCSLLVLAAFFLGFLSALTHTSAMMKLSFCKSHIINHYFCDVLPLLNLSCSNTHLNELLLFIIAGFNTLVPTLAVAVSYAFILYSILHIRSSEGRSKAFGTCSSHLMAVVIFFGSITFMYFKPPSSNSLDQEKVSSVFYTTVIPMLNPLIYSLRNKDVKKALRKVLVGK
Outline: (§1)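 Transient luciferase assays in mammalian cell lines were common, though methods varied by source. The values come from published papers and their supplementary material, with extra details from the original authors when needed. Responsive refers to a measured signal the original authors judged statistically different from baseline, and non-responsive (inactive) to the remainder.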

[2] = tested on: T2, OR8B3 H20R Q24R M114I
T2 sequence (whole entry): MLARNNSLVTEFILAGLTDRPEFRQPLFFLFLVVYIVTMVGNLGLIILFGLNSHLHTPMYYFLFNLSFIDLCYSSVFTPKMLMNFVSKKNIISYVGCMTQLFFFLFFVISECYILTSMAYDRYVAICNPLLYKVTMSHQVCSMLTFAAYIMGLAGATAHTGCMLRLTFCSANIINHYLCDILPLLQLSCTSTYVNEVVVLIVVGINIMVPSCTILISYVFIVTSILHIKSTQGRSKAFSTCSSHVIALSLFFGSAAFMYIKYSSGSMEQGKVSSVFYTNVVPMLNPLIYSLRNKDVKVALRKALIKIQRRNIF
Outline: as §1

[3] = tested on: T3, OR8B3 H20R Q24R Y113H
T3 sequence (whole entry): T2 sequence (whole entry) with Y113H, I114M
Outline: as §1

[4] = tested on: T4, OR8B3 H20R Q24R
T4 sequence (whole entry): T2 sequence (whole entry) with I114M
Outline: as §1

[5] = biological target: T5, OR8B4 (Homo sapiens) (UniProt Q96RC9)
T5 sequence (whole entry): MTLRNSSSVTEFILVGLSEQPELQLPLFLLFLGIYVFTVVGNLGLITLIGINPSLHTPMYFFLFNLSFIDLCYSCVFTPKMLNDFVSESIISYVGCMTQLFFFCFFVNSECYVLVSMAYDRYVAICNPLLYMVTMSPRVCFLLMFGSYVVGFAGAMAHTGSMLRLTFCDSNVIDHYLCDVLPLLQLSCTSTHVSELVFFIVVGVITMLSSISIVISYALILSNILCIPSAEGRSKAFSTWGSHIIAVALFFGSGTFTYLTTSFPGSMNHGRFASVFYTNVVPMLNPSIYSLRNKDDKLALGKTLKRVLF
Outline: as §1

[6] = tested on: T6, OR8B4
T6 sequence (whole entry): T5 sequence (whole entry) with E22G
Outline: as §1

[7] = biological target: T7, OR8B8 (Homo sapiens) (UniProt Q15620)
T7 sequence (whole entry): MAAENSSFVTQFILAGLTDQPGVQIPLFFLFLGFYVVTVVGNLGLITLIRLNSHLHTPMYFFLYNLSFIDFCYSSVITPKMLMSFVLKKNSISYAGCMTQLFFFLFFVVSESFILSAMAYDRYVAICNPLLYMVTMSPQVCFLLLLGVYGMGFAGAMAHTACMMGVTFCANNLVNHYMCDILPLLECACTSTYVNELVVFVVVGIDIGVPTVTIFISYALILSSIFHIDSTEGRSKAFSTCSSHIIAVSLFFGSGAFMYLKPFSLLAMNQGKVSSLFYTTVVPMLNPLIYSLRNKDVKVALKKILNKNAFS
Outline: as §1

[8] = tested on: T8, OR8B8 L101P
T8 sequence (whole entry): T7 sequence (whole entry) with L101P
Outline: as §1

[9] = tested on: T9, OR8D1 C127G L194P
T9 sequence (whole entry): T1 sequence (whole entry) with C127G, L194P
Outline: as §1

[10] = tested on: T10, OR8D1 L194P
T10 sequence (whole entry): T1 sequence (whole entry) with L194P
Outline: as §1

[11] = biological target: T11, OR8D2 (Homo sapiens) (UniProt Q9GZM6)
T11 sequence (whole entry): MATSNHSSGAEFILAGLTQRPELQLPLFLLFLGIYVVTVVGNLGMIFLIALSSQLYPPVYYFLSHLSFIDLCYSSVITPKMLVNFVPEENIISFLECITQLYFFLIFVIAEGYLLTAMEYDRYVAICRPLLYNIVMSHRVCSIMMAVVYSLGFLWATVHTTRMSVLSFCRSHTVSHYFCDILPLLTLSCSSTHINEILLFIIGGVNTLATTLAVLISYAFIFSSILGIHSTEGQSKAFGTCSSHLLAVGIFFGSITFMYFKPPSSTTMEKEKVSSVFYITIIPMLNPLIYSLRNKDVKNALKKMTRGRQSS
Outline: as §1

[12] = biological target: T12, OR8D4 (Homo sapiens) (UniProt Q8NGM9)
T12 sequence (whole entry): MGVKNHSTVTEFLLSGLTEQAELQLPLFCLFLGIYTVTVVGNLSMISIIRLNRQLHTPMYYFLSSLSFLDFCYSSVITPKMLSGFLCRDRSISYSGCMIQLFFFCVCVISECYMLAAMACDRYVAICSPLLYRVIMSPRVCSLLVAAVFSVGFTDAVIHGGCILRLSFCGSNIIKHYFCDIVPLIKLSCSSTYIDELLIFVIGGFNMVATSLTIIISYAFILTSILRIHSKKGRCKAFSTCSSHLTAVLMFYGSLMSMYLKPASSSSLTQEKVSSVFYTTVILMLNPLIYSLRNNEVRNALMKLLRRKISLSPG
Outline: as §1

[13] = tested on: T13, OR8D4 C120Y R133K
T13 sequence (whole entry): T12 sequence (whole entry) with C120Y, R133K
Outline: as §1

[14] = biological target: T14, OR8G1 (Homo sapiens) (UniProt Q15617)
T14 sequence (whole entry): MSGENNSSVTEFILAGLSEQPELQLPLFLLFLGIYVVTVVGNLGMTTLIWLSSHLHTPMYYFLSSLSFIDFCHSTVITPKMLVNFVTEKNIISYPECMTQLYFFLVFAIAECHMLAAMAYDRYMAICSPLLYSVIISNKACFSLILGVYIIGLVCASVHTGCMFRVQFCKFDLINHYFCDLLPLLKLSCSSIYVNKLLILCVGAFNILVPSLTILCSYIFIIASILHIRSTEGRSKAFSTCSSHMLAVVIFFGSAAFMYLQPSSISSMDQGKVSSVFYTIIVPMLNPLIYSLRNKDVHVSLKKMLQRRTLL
Outline: as §1

[15] = biological target: T15, OR8G5 (Homo sapiens) (UniProt Q8NG78)
T15 sequence (whole entry): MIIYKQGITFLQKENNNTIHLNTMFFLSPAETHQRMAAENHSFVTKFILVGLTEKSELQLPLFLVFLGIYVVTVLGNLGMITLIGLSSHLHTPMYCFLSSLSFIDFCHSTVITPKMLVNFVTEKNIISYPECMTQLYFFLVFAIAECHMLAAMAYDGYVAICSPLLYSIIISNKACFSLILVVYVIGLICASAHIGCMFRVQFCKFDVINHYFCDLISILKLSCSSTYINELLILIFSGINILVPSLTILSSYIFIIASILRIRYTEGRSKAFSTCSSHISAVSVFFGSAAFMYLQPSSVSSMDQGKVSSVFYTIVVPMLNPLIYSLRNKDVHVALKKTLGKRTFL
Outline: as §1

[16] = biological target: T16, OR8H1 (Homo sapiens) (UniProt Q8NGG4)
T16 sequence (whole entry): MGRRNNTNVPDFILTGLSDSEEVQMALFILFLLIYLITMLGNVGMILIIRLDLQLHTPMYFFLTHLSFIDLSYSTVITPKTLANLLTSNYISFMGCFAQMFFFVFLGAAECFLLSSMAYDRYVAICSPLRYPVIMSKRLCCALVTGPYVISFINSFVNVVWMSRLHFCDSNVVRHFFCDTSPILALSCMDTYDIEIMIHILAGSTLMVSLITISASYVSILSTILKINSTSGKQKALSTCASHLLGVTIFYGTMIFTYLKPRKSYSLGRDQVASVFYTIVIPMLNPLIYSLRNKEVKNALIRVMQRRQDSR
Outline: as §1

[17] = biological target: T17, OR8H2 (Homo sapiens) (UniProt Q8N162)
T17 sequence (whole entry): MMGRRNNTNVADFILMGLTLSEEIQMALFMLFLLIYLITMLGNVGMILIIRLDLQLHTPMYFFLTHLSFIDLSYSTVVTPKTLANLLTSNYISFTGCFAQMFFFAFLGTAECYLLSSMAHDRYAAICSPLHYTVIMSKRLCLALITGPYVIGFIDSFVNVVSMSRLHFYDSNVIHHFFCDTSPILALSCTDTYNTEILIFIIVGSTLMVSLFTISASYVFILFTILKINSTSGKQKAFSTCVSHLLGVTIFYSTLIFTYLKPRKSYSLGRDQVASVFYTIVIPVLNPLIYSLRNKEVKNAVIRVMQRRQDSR
Outline: as §1

[18] = tested on: T18, OR8H2 H120Y Y169C V284M
T18 sequence (whole entry): T17 sequence (whole entry) with H120Y, Y169C, V284M
Outline: as §1

[19] = biological target: T19, OR8H3 (Homo sapiens) (UniProt Q8N146)
T19 sequence (whole entry): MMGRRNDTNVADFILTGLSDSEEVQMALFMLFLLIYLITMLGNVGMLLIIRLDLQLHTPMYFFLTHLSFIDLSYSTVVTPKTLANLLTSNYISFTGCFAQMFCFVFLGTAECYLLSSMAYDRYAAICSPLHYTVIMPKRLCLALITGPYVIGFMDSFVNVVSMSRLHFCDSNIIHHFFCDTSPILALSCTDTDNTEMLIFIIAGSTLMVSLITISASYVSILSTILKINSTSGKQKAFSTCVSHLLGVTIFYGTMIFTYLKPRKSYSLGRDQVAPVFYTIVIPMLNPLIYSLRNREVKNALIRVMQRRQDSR
Outline: as §1

[20] = tested on: T20, OR8H3
T20 sequence (whole entry): T19 sequence (whole entry) with P137S
Outline: as §1

Measured: odorant receptor agonist call

O=c1ccc2ccccc2o1
inactive: [1]

CC1=C(O)C(=O)OC1C (stereo not drawn)
active: [1]
inactive: all other assays above

CCCCC(S)C(C)CO (stereo not drawn)
inactive: [5] | [7] | [1] | [11] | [12] | [14] | [15] | [16] | [17] | [19]

CSC
inactive: [1]

CC1=C(O)C(=O)C(C)O1 (stereo not drawn)
inactive: all assays above

C=C1CCC2(C(C)C)CC12 (stereo not drawn)
inactive: [1]

CCC(=O)C(C)=O
inactive: [1]

CCC1OC(=O)C(O)=C1C (stereo not drawn)
active: [1]
inactive: all other assays above

CCC=CCCC=CC=O
inactive: [1]

CCCCC=CC=CC=O
inactive: [1]

CCc1cccc(O)c1
inactive: [1]

OCCc1ccccc1
inactive: [1]
